pEC50: −log10 of the molar value.
biological target: Apelin receptor (Homo sapiens) (UniProt P35414); assay: apelin receptor activation by small molecules – cell-based, CHO-K1 AGTRL-1, PathHunter luminescence, set 3, SAR follow-up (AID 492985); details: CHO-K1 APJ beta-arrestin PathHunter
Outline: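 Assay system: CHO-K1 AGTRL-1 (APJ) PathHunter β-arrestin cell line. Dosing: compound dose-response series with DMSO equalised across wells. Incubation: compound exposure 90 min at 25 °C, detection reagent 60 min. Signal: luminescence from β-gal fragment complementation upon β-arrestin recruitment. Controls: apelin-13 reference wells, 30 nM as dispensed.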

Apelin receptor (Homo sapiens), sequence (P35414 whole entry, looked up, the tested form may be a part): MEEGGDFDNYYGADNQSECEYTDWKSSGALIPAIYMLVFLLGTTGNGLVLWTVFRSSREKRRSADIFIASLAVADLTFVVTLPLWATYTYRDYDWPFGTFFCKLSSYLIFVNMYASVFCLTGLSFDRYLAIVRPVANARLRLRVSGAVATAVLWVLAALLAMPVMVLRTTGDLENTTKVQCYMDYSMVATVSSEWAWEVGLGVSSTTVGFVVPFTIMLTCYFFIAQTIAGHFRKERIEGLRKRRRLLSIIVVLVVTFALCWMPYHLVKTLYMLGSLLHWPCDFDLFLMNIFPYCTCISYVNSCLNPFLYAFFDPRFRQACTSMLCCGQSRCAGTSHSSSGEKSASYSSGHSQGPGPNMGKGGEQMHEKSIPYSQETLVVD

pEC50, active:
CC1=CC(=O)C(C(C)C)=C/C1=N/OS(=O)(=O)c1ccc(C#N)cc1 5.45
CC1=CC(=O)C(C(C)C)=C/C1=N/OS(=O)(=O)c1ccc(F)cc1 5.15
CC1=CC(=O)C(C(C)C)=C/C1=N/OS(=O)(=O)c1ccc(C(C)C)cc1 5.25

From PubChem BioAssay AID492985 (Sanford-Burnham Center for Chemical Genomics, 2010)
